The record followed here is ChEMBL document CHEMBL3745639, “Structure-activity relationships for lipoprotein lipase agonists that lower plasma triglycerides in vivo” (Eur J Med Chem, 2015).

Series [1] has as its target T1, Retinoic acid receptor RXR-alpha (Homo sapiens, UniProt P19793).
T1 sequence (P19793 whole entry): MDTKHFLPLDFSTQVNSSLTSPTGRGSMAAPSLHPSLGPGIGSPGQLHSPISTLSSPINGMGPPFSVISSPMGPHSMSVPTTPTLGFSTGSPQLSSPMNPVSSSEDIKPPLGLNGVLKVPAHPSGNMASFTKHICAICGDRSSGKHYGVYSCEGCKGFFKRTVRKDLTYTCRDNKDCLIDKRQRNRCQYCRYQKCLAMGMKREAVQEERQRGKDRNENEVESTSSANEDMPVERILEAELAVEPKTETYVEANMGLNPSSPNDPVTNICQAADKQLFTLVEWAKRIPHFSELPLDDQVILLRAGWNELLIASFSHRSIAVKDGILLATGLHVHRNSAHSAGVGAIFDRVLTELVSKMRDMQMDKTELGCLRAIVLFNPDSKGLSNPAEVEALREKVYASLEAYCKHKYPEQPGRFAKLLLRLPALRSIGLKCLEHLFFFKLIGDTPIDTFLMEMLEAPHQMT
Put plainly: Agonist activity at RXRalpha (unknown origin). A digest of the protocol:
(§1)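 Single agonist-mode profiling at ten concentrations against FXR, PPARα, PPARγ and RXRα, run as an outside screening service.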

Series [2] addresses T2, Bile acid receptor (Homo sapiens, UniProt Q96RI1).
T2 sequence (Q96RI1 whole entry): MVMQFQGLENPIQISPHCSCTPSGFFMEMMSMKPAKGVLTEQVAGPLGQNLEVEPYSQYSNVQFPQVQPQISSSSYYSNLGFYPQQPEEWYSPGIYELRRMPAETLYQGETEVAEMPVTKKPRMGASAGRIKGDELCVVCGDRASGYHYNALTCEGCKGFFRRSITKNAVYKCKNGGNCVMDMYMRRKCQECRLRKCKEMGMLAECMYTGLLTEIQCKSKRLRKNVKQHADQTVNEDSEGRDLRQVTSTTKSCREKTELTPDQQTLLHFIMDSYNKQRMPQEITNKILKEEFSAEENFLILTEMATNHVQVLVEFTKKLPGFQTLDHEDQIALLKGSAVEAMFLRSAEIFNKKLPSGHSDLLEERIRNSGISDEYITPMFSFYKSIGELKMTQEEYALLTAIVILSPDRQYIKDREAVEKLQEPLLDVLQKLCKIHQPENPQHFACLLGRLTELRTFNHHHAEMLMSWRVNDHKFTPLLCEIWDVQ
Put plainly: Agonist activity at FXR (unknown origin). In short, it runs like this:
as §1

The nature of series [3]: Intrinsic clearance in human liver microsomes at 1 uM after 5 to 40 mins by LC-MS/MS analysis in presence of NADPH. Particulars: read-out: CLH. The series is classed as ADME. In short, it runs like this: (§2)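 Pooled liver microsomes (0.5 mg/ml) with compound at 1 μM in 0.1 M phosphate buffer pH 7.4. Reaction started with NADPH 1 mM. Sampled at 0, 5, 15 and 40 min in duplicate, quenched with acetonitrile containing warfarin, then LC-MS/MS.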
(In general: Liver microsomes are a subcellular fraction often used to study metabolism.)

Series [4] addresses T3, Lipoprotein lipase (Bos taurus) (UniProt P11151).
T3 sequence (whole entry): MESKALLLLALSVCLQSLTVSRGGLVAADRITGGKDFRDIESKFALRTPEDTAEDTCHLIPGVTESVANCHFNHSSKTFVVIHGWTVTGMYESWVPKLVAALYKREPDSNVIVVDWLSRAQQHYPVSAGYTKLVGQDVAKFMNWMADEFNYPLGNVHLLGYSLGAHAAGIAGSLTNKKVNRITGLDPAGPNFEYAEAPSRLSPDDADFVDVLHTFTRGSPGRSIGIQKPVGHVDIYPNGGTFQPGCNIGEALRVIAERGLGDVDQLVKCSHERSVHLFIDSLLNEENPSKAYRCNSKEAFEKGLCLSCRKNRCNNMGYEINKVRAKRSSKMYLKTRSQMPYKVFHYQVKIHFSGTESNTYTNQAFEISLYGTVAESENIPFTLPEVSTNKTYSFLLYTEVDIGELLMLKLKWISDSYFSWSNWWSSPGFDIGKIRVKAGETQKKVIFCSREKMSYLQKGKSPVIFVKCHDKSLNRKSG
The series can be described thus: Induction of bovine LPL stabilization using intralipid as substrate at 12.5 uM preincubated for 10 mins with human recombinant ANGPTL4 followed by substrate addition measured after 45 mins relative to control. In short, it runs like this: (§3)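 Compound in DMSO in buffer (50 mM potassium phosphate pH 7.4, 0.15 M NaCl, 0.01% Triton X-100), with human ANGPTL4 N-terminal fragment (aa 26-184, 75 nM final) and bovine LPL (15 nM final). Preincubated 10 min at 25 °C with shaking. Stopped after 45 min with 2.5% Triton X-100, and NEFA measured enzymatically. Activity normalised between DMSO+LPL+ANGPTL4 (0%) and DMSO+LPL (100%).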

Series [5] can be described thus: Half life in human liver microsomes at 1 uM. The series is classed as ADME. A digest of the protocol: as §2
Series [6] can be described thus: Apparent permeability across apical to basolateral side in human Caco2 cells at 10 uM after 15 to 60 mins. It counts as ADME, cell-based. Particulars: Caco-2. A digest of the protocol:
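Caco-2 monolayers washed with pre-warmed HBSS, then donor solution applied. Transport run with apical pH 6.5 and basolateral pH 7.4. Monolayer integrity checked by TEER and by mannitol permeability. Papp derived from transport rates.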
Background: Caco-2 cells form a polarised layer with tight junctions and transporters.

Series [7] addresses T4, Lipoprotein lipase (Bos taurus, UniProt P11151).
T4 sequence (P11151 whole entry): T3 sequence (whole entry)
The series can be described thus: Induction of bovine LPL stabilization using intralipid as substrate preincubated for 10 mins with human recombinant ANGPTL4 followed by substrate addition measured after 45 mins relative to control. In short, it runs like this:
as §3

Series [8] in a line: Efflux ratio of apparent permeability from basolateral to apical over apical to basolateral side in human Caco2 cells at 10 uM after 15 to 60 mins. It counts as ADME, cell-based. Conditions: Caco-2.
Series [9] concerns the target T3, Lipoprotein lipase (Bos taurus). The series can be described thus: Induction of bovine LPL stabilization using intralipid as substrate at 25 uM preincubated for 10 mins with human recombinant ANGPTL4 followed by substrate addition measured after 45 mins relative to control. A digest of the protocol: as §3
Series [10] can be described thus: Intrinsic clearance in human hepatocytes assessed per 10^6 cells at 1 uM after 10 to 60 mins by LC-MS/MS analysis in presence of NADPH. The series is classed as ADME, cell-based, Hepatocyte. Particulars: read-out: CLH. A digest of the protocol:
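Freshly isolated human hepatocytes (0.5 x 10⁶ cells/ml) in Williams medium E with compound at 1 μM. Reaction started by adding cells. Sampled at 0, 10, 30 and 60 min in duplicate, quenched with acetonitrile containing warfarin, then LC-MS/MS.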

Series [11] can be described thus: Kinetic aqueous solubility of the compound in PBS at pH 1.2 after 2 hrs by LC-Ms analysis. Conditions: read-out: Kinetic_solubility. It counts as physicochemical. In short, it runs like this:
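Kinetic solubility from a 10 mM DMSO stock diluted 1:100 (1% DMSO, maximum detectable 0.1 mM) into PBS pH 7.4 or HCl-adjusted PBS at about pH 1.2. Incubated at 37 °C for 2 h in sealed glass vials, centrifuged at 10000 x g, 37 °C, 20 min, then LC-MS/MS.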

In series [12] the target is T3, Lipoprotein lipase (Bos taurus). Put plainly: Induction of bovine LPL stabilization using intralipid as substrate at 6.25 uM preincubated for 10 mins with human recombinant ANGPTL4 followed by substrate addition measured after 45 mins relative to control. In short, it runs like this:
as §3

Broadly, the EC50 is the concentration at which the effect is half-maximal. The half-life is the time needed for the level to fall by half in the phase considered. A lower half-life goes with rapid decline. The term Papp A→B denotes the apparent permeability from the apical to the basolateral side of a cell layer. Usually efflux ratio stands for the permeability from basolateral to apical divided by that in the opposite direction, in the common usage. Consider `Cc1ccc(NC(=O)c2cc(-n3cc4ccc(C(=O)O)cc4n3)ccc2N2CCCCC2)cc1`, for which the concentration giving a half-maximal response (EC50) is greater than 100 µM in series [1], greater than 100 µM in series [2] and 6 µM in series [7]. Further, the microsomal CLint at 1 µM in series [3] was less than 17 µL/min/mg. The Activity in [4] was 75.6%; in series [9] it was 97%; in series [12], 16%. The compound further registered a half-life at 1 µM in [5] greater than 1.33 h. Also, the Papp A→B at 10 µM in series [6] came to 23 ×10⁻⁶ cm/s. The efflux ratio at 10 µM in [8] turned out to be 1.4. In addition, the hepatocyte CLint at 1 µM in [10] amounted to 12 µL/min/1e6 cells. Also, the solubility kinetic at 2 h in series [11] is less than 2 µM.
